Results taken from PMC6945494 (Biomaterials, 2019).
Converted amounts (≈) assume the structure as drawn. Where two headings read alike, the source gives them in different places. Values belong to the compound of their own block, whether it stands above or below them.

Experiments:
[1] = tested on: HIV-1NL4–3-eGFP; assay: microbe, parasite or virus in culture; format: cell-based; settings: Human immunodeficiency virus 1, T-cell, 240 h, read-out: EC50 (RT activity)
[2] = tested on: HIV-1ADA; assay: Long-term antiretroviral efficacy in MDM; format: cell-based
Method in brief: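 Human monocytes from leukapheresis, purified by elutriation and differentiated 7 days in DMEM with 10% heat-inactivated human serum and 1000 U/mL MCSF. MDM were exposed to 100 μM test compound for 8 h, washed, and kept drug-free with half-media changes every other day. On days 1–30 they were challenged with HIV-1ADA at MOI 0.1 for 16 h. RT activity in fluids on day 10; PFA-fixed cells stained for p24.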

[3] = Pharmacokinetics and biodistribution after a single IM injection; format: in vivo, Sprague Dawley rats; settings: rat
[4] = tested on: CEM-ss CD4+ T-cells
[5] = tested on: HIV-1ADA; assay: EC50 by HIV-1 RT activity in MDM; format: cell-based; settings: read-out: EC50 (HIV-1 RT activity)
[6] = tested on: MDM; assay: MTT cell viability assay in MDM; format: cell-based, human; settings: for effect on mitochondrial reductase activity (MTT): 10–400 μM
[7] = tested on: MDM; assay: Cellular drug uptake and retention in MDM; format: cell-based, human
[8] = Solubility in water and 1-octanol; format: physicochemical
Method in brief: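 Excess test compound or parent nucleoside was added to water or 1-octanol to give saturated solutions. These were mixed 24 h at room temperature, then centrifuged at 14,000 × g for 10 min to remove undissolved drug. Supernatant concentration was quantified by UPLC-TUV.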

[9] = Plasma stability, human plasma; format: in vitro ADME; settings: 37 °C; for chemical stability in plasma: up to 24 h, 1 μM
Method in brief: (§1)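 Plasma (100 μL) was spiked with 1 μM test compound at 37 °C. It was stopped at 0, 2, 6 and 24 h with 1 mL methanol and 3 min vortexing. Heat-inactivated plasma under identical conditions separated chemical from enzymatic loss. After centrifugation at 15,000 g for 10 min, supernatant was diluted in 80% methanol with internal standard. Analysed by UPLC-MS/MS.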

[10] = Plasma stability, animal plasma; format: in vitro ADME, rat, mouse; settings: rodent, dog, rabbit and monkey plasma, after 24 h at 37 °C
Method in brief: as §1

[11] = Prodrug chemical stability at acid, alkaline and neutral pH; format: physicochemical; settings: room temperature; for prodrug degraded: after 24 h

Structure (SMILES): Nc1nc(=O)n([C@@H]2CS[C@H](CO)O2)cc1F [FTC, emtricitabine]
EC50 [1]: 25.7 nM | inhibition at 100 µM ([2]; Human immunodeficiency virus 1, 8 h, read-out: protection (viral inhibition)): 40% | viral inhibition ([2]; MDM, single 8 h treatment 100 μM, challenge at time points later than day one): no viral inhibition | concentration at 7 days ([3]; male, Sprague Dawley, whole blood, intramuscular, 45 mg/kg FTC-equivalent): < 2 ng/mL | drug concentrations in blood and tissues over time (in words) ([3]; single IM 45 mg/kg): declined to undetectable levels within a day | FTC-TP levels in lymph node and spleen cells ([3]; single IM 45 mg/kg FTC equivalents, day 28 / one month): undetectable levels | drug levels in tissues (in words) ([3]; single IM 45 mg/kg, lymph nodes, spleen, liver): rapidly fell below the limit of quantitation | concentration not affecting cell viability (LiveDead staining) ([4]; human): ≤ 200 µM | EC50 ([5]; Human immunodeficiency virus 1, 240 h): 0.5 nM | effect on mitochondrial reductase activity (MTT) [6]: No effects | intracellular drug concentration (uptake) ([7]; 100 μM, over 8 h): < 0.1 nmoles/10^6 cells | intracellular drug (retention) ([7]; at 8 h): undetectable | solubility at 24 h ([8]; 1-octanol): 0.97 ± 0.027 mg/mL (≈ 3.92 mM) | solubility at 24 h ([8]; water): 143 ± 11.2 mg/mL (≈ 578 mM)

chemical stability in plasma ([9]; heat inactivated human plasma): over 90% | plasma stability (in words) ([9]; normal and heat inactivated human plasma, over 24 h): remained stable | chemical stability in plasma ([9]; normal human plasma): over 90% | EC50 ([5]; HIV-1ADA in MDM, MOI 0.1, 10 days): 0.11 nM | degradation in plasma (in words) [10]: high | prodrug degraded ([11]; acidic pH (0.1 M HCl)): 10% | prodrug degraded ([11]; alkaline pH (0.1 M NaOH)): 10% | chemical stability at neutral pH ([11]; neutral pH (water)): stable over 7 days | fold improvement in octanol solubility compared to FTC ([8]; 1-octanol): 90 fold | octanol solubility ([8]; 1-octanol, saturated solution mixed 24 h): 87.56 ± 0.236 mg/mL | fold decrease in aqueous solubility compared to FTC ([8]; water): 4000 fold | aqueous solubility ([8]; water, saturated solution mixed 24 h): 0.0366 ± 0.0093 mg/mL (≈ 0.0426 mM)
Structure (SMILES): CCCCCCCCCCCCCCCCCCCCCCOC(=O)[C@H](Cc1ccccc1)NP(=O)(OC[C@@H]1O[C@H](n2cc(F)c(N)nc2=O)CS1)Oc1ccccc1 (stereo partly drawn) [M2FTC]
concentration not affecting cell viability (LiveDead staining) [4]: ≤ 200 µM | effect on mitochondrial reductase activity (MTT) [6]: No effects | non-cytotoxic concentration (MTT) ([6]; 24 h treatment): ≤ 100 µM | effect on cell viability (MTT) ([6]; above 100 μM): slight reduction in cell viability
